Experimental data taken from ChEMBL document CHEMBL4627410, “Discovery of an Orally Active Small-Molecule Tumor Necrosis Factor-α Inhibitor” (J Med Chem, 2020).
pIC50, pKd: −log10 of the molar value. The source made the active and inactive calls. No cut-off for these calls is given here.

Legend:
[1] = biological target: T1, Tumor necrosis factor (Homo sapiens, UniProt P01375); test: Binding affinity to recombinant TNFalpha (unknown origin) expressed in Escherichia coli BL21 (DE3) incubated for 10 mins by MST assay
T1 sequence (P01375 whole entry): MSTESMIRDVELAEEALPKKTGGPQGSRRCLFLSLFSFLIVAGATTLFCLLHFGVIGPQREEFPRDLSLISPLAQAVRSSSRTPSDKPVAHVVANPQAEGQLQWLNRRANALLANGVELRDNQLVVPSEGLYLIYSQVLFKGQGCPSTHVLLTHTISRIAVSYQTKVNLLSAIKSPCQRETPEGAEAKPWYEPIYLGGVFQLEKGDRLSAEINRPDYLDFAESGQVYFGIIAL

[2] = tested on: Mus musculus; test: Antiinflammatory activity in Balb/c mouse model of Imiquimod-induced psoriasis-like skin lesions assessed as reduction of serum IL-1beta level at 5 mg/kg, ig by ELISA; type: functional, organism-based
How it was run: (§1)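 Back skin shaved (5 cm × 4 cm) under isoflurane. Two days later, 5% imiquimod cream applied topically for 6 consecutive days; controls received base cream. Dosing by gavage, with prednisone 5 mg/kg as reference, n=10 per group. Erythema and scaling scored daily and blinded, 0–4. On day 7: spleen index, serum IL-1β and IL-6 by ELISA, and 3 µm H&E back-skin sections. Means ± SD.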

[3] = tested on: Mus musculus; test: Antiinflammatory activity in Balb/c mouse model of collagen-induced arthritis assessed as reduction in degree of cartilage and bone destruction and inflammation at 5 mg/kg, ig for 2 weeks by H and E staining based histopathological analysis; type: functional, organism-based
How it was run: (§2)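 Balb/c mice immunized intradermally at the tail base with bovine type II collagen emulsified 1:1 in complete Freund's adjuvant (1 mg/mL, 0.1 mL), with the same boost on day 14. Gavage dosing for 2 weeks; prednisone 5 mg/kg i.g. as reference. Non-immunized normal group included, n=10 per group. Outcomes: four-paw arthritis score, blinded, maximum 16. Spleen index = spleen weight/body weight. Serum cytokines by ELISA. Right hind limb fixed in 4% paraformaldehyde, decalcified 30 days in 12.5% EDTA pH 7.0, 6–8 μm H&E sections graded blindly 0–3.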

[4] = tested on: Mus musculus; test: Antiinflammatory activity in Balb/c mouse model of Imiquimod-induced psoriasis-like skin lesions assessed as reduction of serum IL6 level at 5 mg/kg, ig by ELISA; type: functional, organism-based; how it was run: as §1
[5] = tested on: Mus musculus; test: Antiinflammatory activity in Balb/c mouse model of collagen-induced arthritis assessed as reduction in serum IL6 level at 25 to 50 mg/kg, ig for 2 weeks by ELISA; type: functional, organism-based; how it was run: as §2
[6] = biological target: T1, Tumor necrosis factor; test: Binding affinity to recombinant TNFalpha (unknown origin) expressed in Escherichia coli BL21 (DE3) assessed as protection of TNF-alpha from protease mediated digestion at 2.5 to 20 uM
How it was run: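 DARTS assay on TNF-α (His6-tagged, expressed in E. coli BL21(DE3) and purified by Ni-affinity, anion exchange and size exclusion). Protein was treated with compound, then digested with pronase for 30 min. Remaining TNF-α was read out.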

[7] = tested on: Mus musculus; test: Antiinflammatory activity in Balb/c mouse assessed as inhibition of LPS-induced IL6 production at 25 to 50 mg/kg, po pre-treated 90 mins before LPS injection and measured after 4 hrs by sandwich ELISA; type: functional, organism-based
How it was run: (§3)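 Male Balb/c mice, 7–8 weeks old, randomized into control, LPS and two dose groups. Oral dosing 90 min before LPS (1.5 mg/kg, i.p.). Serum taken from clotted blood 4 h after LPS and stored at -80 °C. IL-1β and IL-6 measured by sandwich ELISA. At least six mice per group, each sample run in duplicate.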

[8] = biological target: T1, Tumor necrosis factor; test: Binding affinity to recombinant TNFalpha (unknown origin) expressed in Escherichia coli BL21 (DE3) assessed as increase in Kd for TNF-alpha-TNFR1 binding at 10 uM pe-incubated for 15 mins before TNFR1 addition and measured after 15 mins by MST assay relative to control
How it was run: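 TNF-α (C-terminal His6, from E. coli BL21(DE3), purified by Ni-agarose, thrombin digest, anion exchange and size exclusion) at various concentrations was preincubated with 10 µM compound for 15 min at room temperature. The mix was added to an equal volume of RED-labelled TNFR1 in 20 mM HEPES pH 7.5, 0.05% Tween-20. MST was read at 22 °C (100% LED, 20% MST power) and KD was fitted.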

[9] = biological target: T1, Tumor necrosis factor; test: Binding affinity to recombinant TNFalpha (unknown origin) expressed in Escherichia coli BL21 (DE3) assessed as increase in TNF-alpha thermal stability by measuring tolerated temperature (reference value: 90 degC)
[10] = tested on: Mus musculus; test: Antiinflammatory activity in Balb/c mouse model of Imiquimod-induced psoriasis-like skin lesions assessed as reduction of serum IL-1beta level at 25 to 50 mg/kg, ig by ELISA; type: functional, organism-based; how it was run: as §1
[11] = tested on: Mus musculus; test: Antiinflammatory activity in Balb/c mouse model of Imiquimod-induced psoriasis-like skin lesions assessed as reduction of serum IL6 level at 25 to 50 mg/kg, ig after 7 days by ELISA; type: functional, organism-based; how it was run: as §1
[12] = tested on: Mus musculus; test: Antiinflammatory activity in Balb/c mouse model of Imiquimod-induced psoriasis-like skin lesions assessed as reduction of histopathological changes at 25 to 50 mg/kg, ig by H and E staining based histopathological analysis; type: functional, organism-based; how it was run: as §1
[13] = tested on: Mus musculus; test: Antiinflammatory activity in Balb/c mouse model of collagen-induced arthritis assessed as reduction in degree of cartilage and bone destruction and inflammation at 25 to 50 mg/kg, ig for 2 weeks by H and E staining based histopathological analysis; type: functional, organism-based; how it was run: as §2
[14] = tested on: Mus musculus; test: Antiinflammatory activity in Balb/c mouse model of collagen-induced arthritis assessed as reduction in arthritic score at 25 to 50 mg/kg, ig for 2 weeks; type: functional, organism-based; how it was run: as §2
[15] = tested on: Mus musculus; test: Antiinflammatory activity in Balb/c mouse model of endotoxemia assessed as increase in mouse survival at 25 mg/kg, ig pre-treated 2 hrs before LPS injection and measured 12 to 96 hrs post LPS challenge; type: functional, organism-based
How it was run: (§4)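 Endotoxemia induced with LPS 15 mg/kg i.p., n=10 per group; controls received saline i.p. Gavage dose given 2 h before LPS, then again at 12, 24, 48, 72 and 96 h. Survival followed daily for up to 2 weeks. Liver and lung fixed in 10% formalin and sections stained with H&E. Means ± SD.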

[16] = Toxicity in mouse RAW264.7 cells at 5 to 20 uM; type: cell-based
[17] = biological target: T1, Tumor necrosis factor; test: Binding affinity to recombinant TNFalpha (unknown origin) expressed in Escherichia coli BL21 (DE3) assessed as inhibition of TNFR1 binding to immobilized TNF-alpha pre-incubated with TNFR1 for 20 mins followed by TNFalpha addition and measured after 120 mins by ELISA
[18] = biological target: T2, Tumor necrosis factor (Mus musculus) (UniProt P06804); test: (§5) Inhibition of TNF-alpha in mouse RAW264.7 cells assessed as inhibition of LPS-induced IKBalpha phosphorylation at 5 to 20 uM pre-incubated for 12 hrs before LPS stimulation for 2 hrs by Western blot analysis; type: cell-based
T2 sequence (whole entry): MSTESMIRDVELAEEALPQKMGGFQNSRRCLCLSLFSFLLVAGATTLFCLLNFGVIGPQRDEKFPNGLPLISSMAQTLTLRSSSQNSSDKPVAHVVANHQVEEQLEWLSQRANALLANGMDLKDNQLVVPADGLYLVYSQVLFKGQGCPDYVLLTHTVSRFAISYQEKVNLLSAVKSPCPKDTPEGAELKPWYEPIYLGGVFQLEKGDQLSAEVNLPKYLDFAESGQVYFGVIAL
How it was run: (§6)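 RAW264.7 cells (5×10^4 cells/mL) cultured overnight. Compound at 5, 10 or 20 µM for 12 h, then LPS 1 µg/mL for 2 h. Lysed in RIPA, protein equalized by BCA, run on 12% SDS-PAGE. Immunoblotted for IκBα and p-IκBα, ECL detection.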

[19] = tested on: Mus musculus; test: Antiinflammatory activity in Balb/c mouse model of collagen-induced arthritis assessed as reduction in serum IFNgamma level at 25 to 50 mg/kg, ig for 2 weeks by ELISA; type: functional, organism-based; how it was run: as §2
[20] = tested on: Mus musculus; test: Antiinflammatory activity in Balb/c mouse model of endotoxemia assessed as reduction in emergence of hemorrhagic necrosis at 25 mg/kg, ig pre-treated 2 hrs before LPS injection and measured 12 to 96 hrs post LPS challenge by H and E staining based histopathological analysis; type: functional, organism-based; how it was run: as §4
[21] = tested on: Mus musculus; test: Antiinflammatory activity in Balb/c mouse model of collagen-induced arthritis assessed as increase in serum IL10 level at 25 to 50 mg/kg, ig for 2 weeks by ELISA; type: functional, organism-based; how it was run: as §2
[22] = tested on: Mus musculus; test: Antiinflammatory activity in Balb/c mouse model of collagen-induced arthritis assessed as reduction in serum IL-1beta level at 25 to 50 mg/kg, ig for 2 weeks by ELISA; type: functional, organism-based; how it was run: as §2
[23] = tested on: Mus musculus; test: Antiinflammatory activity in Balb/c mouse model of Imiquimod-induced psoriasis-like skin lesions assessed as decrease in adjusted scale scores consisting of erythema, epidermal acanthosis, and lesions thickness at 25 to 50 mg/kg, ig; type: functional, organism-based; how it was run: as §1
[24] = tested on: Mus musculus; test: Antiinflammatory activity in Balb/c mouse assessed as inhibition of LPS-induced IL1-beta production at 25 to 50 mg/kg, po pre-treated 90 mins before LPS injection and measured after 4 hrs by sandwich ELISA; type: functional, organism-based; how it was run: as §3
[25] = tested on: Mus musculus; test: Antiinflammatory activity in Balb/c mouse model of endotoxemia assessed as reduction in liver damage at 25 mg/kg, ig pre-treated 2 hrs before LPS injection and measured 12 to 96 hrs post LPS challenge by H and E staining based histopathological analysis; type: functional, organism-based; how it was run: as §4
[26] = biological target: T2, Tumor necrosis factor (Mus musculus); test: Inhibition of TNF-alpha in mouse RAW264.7 cells assessed as inhibition of NFkappB/p65 nuclear translocation at 5 to 20 uM by DAPI staining based microscopy; type: cell-based
How it was run: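 RAW264.7 cells grown to 50–70% confluence in glass chambers. Pretreated 12 h with DMSO or compound, then TNF-α 10 ng/mL for 2 h. Fixed in 4% paraformaldehyde, permeabilized with 0.25% Triton X-100, blocked with BSA. Stained with anti-p65 (1:1000, 4 °C overnight), fluorescent secondary (1:500) and DAPI nuclear stain. Imaged by fluorescence microscopy.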

[27] = tested on: Mus musculus; test: Antiinflammatory activity in Balb/c mouse model of collagen-induced arthritis assessed as reduction in spleen index at 25 to 50 mg/kg, ig for 2 weeks; type: functional, organism-based; how it was run: as §2
[28] = tested on: Mus musculus; test: Antiinflammatory activity in Balb/c mouse model of Imiquimod-induced psoriasis-like skin lesions assessed as reduction of spleen index at 25 to 50 mg/kg, ig; type: functional, organism-based; how it was run: as §1
[29] = tested on: Mus musculus; test: Antiinflammatory activity in Balb/c mouse model of endotoxemia assessed as reduction in lung damage at 25 mg/kg, ig pre-treated 2 hrs before LPS injection and measured 12 to 96 hrs post LPS challenge by H and E staining based histopathological analysis; type: functional, organism-based; how it was run: as §4
[30] = biological target: T2, Tumor necrosis factor (Mus musculus); test: as §5; type: cell-based; how it was run: as §6; remark: listed apart in the source
[31] = tested on: Mus musculus; test: Antiinflammatory activity in Balb/c mouse model of Imiquimod-induced psoriasis-like skin lesions assessed as inhibition of inflammation at 25 to 50 mg/kg, ig; type: functional, organism-based; how it was run: as §1

O=c1c([C@H]2NCCc3c2[nH]c2ccccc32)c(O)[nH]c(=S)n1Cc1ccc(F)cc1
Kd [1]: Not Active

O=c1c([C@H]2NCCc3c2[nH]c2ccccc32)c(O)[nH]c(=S)n1-c1ccc2ccccc2c1
Kd [1]: Not Active

O=C(CCc1ccccc1)[C@H]1Cc2[nH]cnc2CN1C(=O)c1cccs1
Kd [1]: Not Active

CC1CCc2c([nH]c3ccccc23)[C@H]1c1c(O)nc2n(c1=O)CCS2 (some centres not stated)
Kd [1]: Not Active

Cc1cc(C)cc(-n2c(O)c([C@H]3NCCc4c3[nH]c3ccccc43)c(O)nc2=S)c1
Kd [1]: Not Active

C[C@]12C=CC(=O)C=C1CC[C@@H]1[C@@H]2C(=O)C[C@@]2(C)[C@H]1CC[C@]2(O)C(=O)CO
Activity [2]: Active
Activity [3]: Active
Activity [4]: Active

O=C1C[C@H](Nc2ncnc3[nH]cnc23)CN1Cc1ccccc1
Activity [5]: Dose-dependent effect
Activity [6]: Dose-dependent effect
inhibition [7]: Active
fold change (FC) [8]: 18
T [9]: 94 °C
Activity [10]: Dose-dependent effect
Activity [11]: Dose-dependent effect
pKd ([1]; read-out: Kd): 4.09
Activity [12]: Active
Activity [13]: Active
Activity [14]: Active
Activity [15]: Active
pIC50 [16]: < 4.00
pIC50 [17]: 6.96
inhibition [18]: Active
Activity [19]: Dose-dependent effect
Activity [20]: Active
Activity [21]: Dose-dependent effect
Activity [22]: Dose-dependent effect
Activity [23]: Active
inhibition [24]: Active
Activity [25]: Active
inhibition [26]: Active
Activity [27]: Active
Activity [28]: Active
Activity [29]: Active
inhibition [30]: Dose-dependent effect
Activity [31]: Active

Cn1c(SCC(=O)N2CC(=O)Nc3cc(C(F)(F)F)ccc32)nnc1-c1ccccc1Cl
Kd [1]: Not Active
